SDO1 yeast rescue = sdo1-depleted yeast growth rescue; AID 817; z-score at 10 µM; 140,000 tested, 0.21% active; S. cerevisiae sdo1-depleted JHY4D growth rescue, OD600 30 h; hits give high values; pdr5 snq2 efflux-pump mutant strain;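 active = z-score above 3 at both the 24 hr and the 30 hr optical density reads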
TNAP inh hiacc = blocks human TNAP under high phosphate acceptor concentration; P05186; purified TNAP, CDP-star luminescence, 1 M DEA; inhibition, % at 20 µM; 200,000 tested, 0.03% active;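 active = over 50% inhibition of tissue-nonspecific alkaline phosphatase at 20 µM in the single-dose screen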
Target sequence (P05186 whole entry, looked up): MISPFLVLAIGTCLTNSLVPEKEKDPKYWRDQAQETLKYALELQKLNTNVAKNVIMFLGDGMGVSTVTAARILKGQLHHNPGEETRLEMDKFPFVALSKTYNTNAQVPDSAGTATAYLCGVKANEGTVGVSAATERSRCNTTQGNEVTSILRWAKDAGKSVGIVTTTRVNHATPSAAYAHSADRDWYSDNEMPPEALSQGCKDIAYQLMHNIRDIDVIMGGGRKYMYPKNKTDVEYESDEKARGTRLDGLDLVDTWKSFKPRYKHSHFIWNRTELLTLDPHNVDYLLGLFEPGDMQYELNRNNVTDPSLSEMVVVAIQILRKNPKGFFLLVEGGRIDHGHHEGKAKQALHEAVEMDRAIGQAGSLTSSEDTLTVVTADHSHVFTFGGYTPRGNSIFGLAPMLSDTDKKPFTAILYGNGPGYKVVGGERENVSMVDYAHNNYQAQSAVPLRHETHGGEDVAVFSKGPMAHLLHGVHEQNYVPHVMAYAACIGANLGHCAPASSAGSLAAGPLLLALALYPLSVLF
TNAP inh noacc = TNAP (human) inhibition, acceptor-free conditions | P05186 | 200,000 tested, 0.26% active | AID 1012 | purified TNAP, CDP-star luminescence, 30 min | inhibition, % at 20 µM;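 active = tissue-nonspecific alkaline phosphatase inhibition above about 50% at 20 µM in the single-dose screen, limit read from the data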
TNF death inh = TNF-alpha cell death inhibition in Jurkat FADD-/- cells | activation (protection from cell death), % at 10 µM | 220,000 tested, 0.068% active | Jurkat FADD-/- TNF necroptosis rescue, ATP luminescence, 24 h; 0 = TNF only, 100 = no-TNF cells;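 active = activation, meaning protection from cell death, of at least 50% relative to plate controls; inactive = activation below 50%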;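 note: necroptosis triggered by 40 ng/mL TNF-alpha added together with compound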
TNAP act hi DEA = increases human TNAP activity under high phosphate acceptor concentration; purified TNAP, CDP-star luminescence, 1 M DEA, 30 min; hits give high values; 0 = EDTA background, 1 = DMSO-only activity; P05186; activation factor at 20 µM; 200,000 tested, under 10 active;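 active = activation factor at least 2 at 20 µM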
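Assay system: human TNAP; Input: enzyme diluted 1/800 final; Reagent: CDP-star luminogenic substrate at 100 µM final; Timing: 30 min, room temperature; Signal: luminescence; Evaluation: TNAP activation factor scaled between EDTA and DMSO control wells.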
zVAD death inh = L929 zVAD cell death inhibition; L929 zVAD necroptosis rescue, ATP luminescence, 24 h; with zVAD 60 µM; viability rescue, % at 10 µM; 220,000 tested, 0.38% active; AID 1377;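 active = activation, scaled between plate controls, above about 75%, limit read from the data; inactive = activation under that limit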
zVAD necrop conf = confirmed blocker of zVAD induced death in L929 cells; shares compounds with zVAD death inh; L929 zVAD-induced necroptosis rescue, ATP luminescence, 24 h; activation (protection from necroptosis), % at 10 µM; 760 tested, 16% active;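 active = mean protection from necroptosis of at least 50% over duplicate tests; inactive = mean protection below 50%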
Hits are given with their value. Only some compounds are listed: those with a hit (about 0.81% of all), similar ones and a draw of the others.

What do the screens show for `CCOc1ccc(NC(=O)Nc2ccc3nccnc3c2)cc1`?
SDO1 yeast rescue: inactive; TNAP inh hiacc: inactive; TNAP inh noacc: inactive; TNF death inh: inactive; TNAP act hi DEA: inactive; zVAD death inh: 92; zVAD necrop conf: inactive

Results for COc1ccc(NC(=O)Nc2cnccn2)cc1 ?
TNF death inh: inactive; zVAD death inh: inactive

How did COc1cc(CNC(C)(C)CO)ccc1OCC(=O)Nc1ccc(Br)cc1 do in these assays?
SDO1 yeast rescue: inactive; TNAP inh hiacc: inactive; TNAP inh noacc: inactive; TNF death inh: inactive; TNAP act hi DEA: inactive; zVAD death inh: 84; zVAD necrop conf: inactive

Results for O=C(Cc1ccc(-n2cnnn2)cc1)NC12CC3CC(CC(C3)C1)C2 ?
SDO1 yeast rescue: inactive; TNAP inh hiacc: inactive; TNAP inh noacc: inactive; TNF death inh: inactive; TNAP act hi DEA: inactive; zVAD death inh: 86; zVAD necrop conf: inactive

What do the screens show for `CC(=O)c1c(C)[nH]c(C(=O)OCc2cccc(Cl)c2)c1C`?
TNAP inh hiacc: inactive; TNAP inh noacc: inactive; TNF death inh: inactive; TNAP act hi DEA: inactive; zVAD death inh: 79; zVAD necrop conf: inactive

Results for Nc1nc(NC(=O)c2cccc(S(=O)(=O)N3CCCCCC3)c2)nc(-c2ccccc2)n1 ?
SDO1 yeast rescue: inactive; TNAP inh hiacc: inactive; TNAP inh noacc: inactive; TNF death inh: inactive; TNAP act hi DEA: inactive; zVAD death inh: inactive

What do the screens show for `C=CCNc1ncnc2sc(SC)nc12`?
TNF death inh: inactive; zVAD death inh: inactive

How did CCc1nnc(NS(=O)(=O)c2ccc(N/C=C/C(=O)c3ccc(OC)cc3)cc2)s1 do in these assays?
TNAP inh hiacc: inactive; TNAP inh noacc: inactive; TNF death inh: inactive; TNAP act hi DEA: inactive; zVAD death inh: 79; zVAD necrop conf: inactive

What do the screens show for `COc1ccc(C(=O)NCc2ccc(-n3cccc3)cc2)cc1OC`?
TNAP inh hiacc: inactive; TNAP inh noacc: inactive; TNF death inh: inactive; TNAP act hi DEA: inactive; zVAD death inh: inactive

How did COc1ccccc1NC(=O)Nc1ccc(Cc2ccncc2)cc1 do in these assays?
TNAP inh hiacc: inactive; TNAP inh noacc: inactive; TNF death inh: inactive; TNAP act hi DEA: inactive; zVAD death inh: 78; zVAD necrop conf: inactive

What do the screens show for `CCN1CCN(CC(=O)Nc2nc3ccc(OC)cc3s2)CC1`?
SDO1 yeast rescue: inactive; TNAP inh hiacc: inactive; TNAP inh noacc: inactive; TNF death inh: inactive; TNAP act hi DEA: inactive; zVAD death inh: 84; zVAD necrop conf: inactive

Results for O=c1cc(-c2ccc(O)c(-c3c(O)cc(O)c4c(=O)cc(-c5ccc(O)cc5)oc34)c2)oc2cc(O)cc(O)c12 ?
SDO1 yeast rescue: inactive; TNAP inh hiacc: inactive; TNAP inh noacc: inactive; TNF death inh: inactive; TNAP act hi DEA: inactive; zVAD death inh: inactive

What do the screens show for `Cc1ccnc(NC(=O)Nc2ccc(Br)cc2Cl)c1`?
TNAP inh hiacc: inactive; TNAP inh noacc: inactive; TNF death inh: inactive; TNAP act hi DEA: inactive; zVAD death inh: 83; zVAD necrop conf: inactive

Results for CC(=O)Nc1ccc(S(=O)(=O)NCc2cccnc2)cc1 ?
SDO1 yeast rescue: inactive; TNAP inh hiacc: inactive; TNAP inh noacc: inactive; TNF death inh: inactive; TNAP act hi DEA: inactive; zVAD death inh: inactive

What do the screens show for `Cn1c(C(=O)NCCN2CCCCCC2)cc2c(=O)n(C)c3ccccc3c21`?
SDO1 yeast rescue: inactive; TNAP inh hiacc: inactive; TNAP inh noacc: inactive; TNF death inh: inactive; TNAP act hi DEA: inactive; zVAD death inh: 84; zVAD necrop conf: inactive

How did CCCNC(=O)c1ccc2c(c1)ncn2-c1cc(C)cc(C)c1 do in these assays?
TNAP inh hiacc: inactive; TNAP inh noacc: inactive; TNF death inh: inactive; TNAP act hi DEA: inactive; zVAD death inh: 76; zVAD necrop conf: inactive

What do the screens show for `Cn1c(C(=O)NCc2ccccn2)cc2c(=O)n(C)c3ccccc3c21`?
SDO1 yeast rescue: inactive; TNAP inh hiacc: inactive; TNAP inh noacc: inactive; TNF death inh: inactive; TNAP act hi DEA: inactive; zVAD death inh: 89; zVAD necrop conf: inactive

How did Cn1c(C(=O)NCCCN2CCOCC2)cc2c(=O)n(C)c3ccccc3c21 do in these assays?
SDO1 yeast rescue: inactive; TNAP inh hiacc: inactive; TNAP inh noacc: inactive; TNF death inh: inactive; TNAP act hi DEA: inactive; zVAD death inh: inactive

How did COc1ccc(OCCC(=O)NCC23CC4CC(CC(C4)C2)C3)cc1 do in these assays?
TNAP inh hiacc: inactive; TNAP inh noacc: inactive; TNF death inh: inactive; TNAP act hi DEA: inactive; zVAD death inh: 94; zVAD necrop conf: inactive

How did COc1ccc(C[C@H]2COC(=O)[C@@H]2Cc2ccc(OC3OC(CO)C(O)C(O)C3O)c(OC)c2)cc1OC (stereo partly specified) do in these assays?
SDO1 yeast rescue: inactive; TNAP inh hiacc: inactive; TNAP inh noacc: inactive; TNF death inh: inactive; TNAP act hi DEA: inactive; zVAD death inh: inactive

Results for CN(C)/C=C/C(=O)c1ccc(-n2cccc2)cc1 ?
TNAP inh hiacc: inactive; TNAP inh noacc: inactive; TNF death inh: inactive; TNAP act hi DEA: inactive; zVAD death inh: 77; zVAD necrop conf: inactive

Results for CCCCc1nnc(NC(=O)C(C)Sc2nc(C)cc(=O)[nH]2)s1 (stereo unspecified) ?
SDO1 yeast rescue: inactive; TNAP inh hiacc: inactive; TNAP inh noacc: inactive; TNF death inh: inactive; TNAP act hi DEA: inactive; zVAD death inh: inactive

What do the screens show for `CCOC(=O)c1c(C(F)(F)C(F)(F)C(F)(F)C(F)(F)F)n[nH]c1C`?
SDO1 yeast rescue: inactive; TNAP inh hiacc: inactive; TNAP inh noacc: inactive; TNF death inh: inactive; TNAP act hi DEA: inactive; zVAD death inh: inactive

Results for O=C(Nc1cccc(Cl)c1)N1N=CCC1c1ccccc1 (stereo unspecified) ?
TNF death inh: 92; zVAD death inh: 89; zVAD necrop conf: 85

How did O=C(N/C(=C/c1cccc([N+](=O)[O-])c1)C(=O)N1CCCCC1)c1cccs1 do in these assays?
SDO1 yeast rescue: inactive; TNAP inh hiacc: inactive; TNAP inh noacc: inactive; TNF death inh: inactive; TNAP act hi DEA: inactive; zVAD death inh: inactive

How did COc1ccc(/C=N/N2CCN(c3ccccc3OC)CC2)cc1OC do in these assays?
SDO1 yeast rescue: inactive; TNAP inh hiacc: inactive; TNAP inh noacc: inactive; TNF death inh: inactive; TNAP act hi DEA: inactive; zVAD death inh: inactive

What do the screens show for `CN(C)C(=O)c1ccc(-c2nnc(NCc3ccccc3)c3ccccc23)cc1`?
SDO1 yeast rescue: inactive; TNAP inh hiacc: inactive; TNAP inh noacc: inactive; TNF death inh: inactive; TNAP act hi DEA: inactive; zVAD death inh: 75; zVAD necrop conf: inactive

How did Cc1ccc(C(=O)Nc2cccc(C(F)(F)F)c2)cc1Nc1ccccn1 do in these assays?
TNF death inh: inactive; zVAD death inh: 79; zVAD necrop conf: 65

What do the screens show for `Cc1cc(C)nc(N2CCN(C(=O)CCC(=O)Nc3nnc(C(C)C)s3)CC2)n1`?
TNF death inh: inactive; zVAD death inh: 76; zVAD necrop conf: inactive

What do the screens show for `Fc1cccc(Cl)c1CNn1cn[nH]c1=S`?
TNAP inh hiacc: inactive; TNAP inh noacc: inactive; TNF death inh: inactive; TNAP act hi DEA: inactive; zVAD death inh: inactive

How did O=C(CSc1nnc(COc2ccccc2Cl)o1)NC(=O)NC1CCCC1 do in these assays?
SDO1 yeast rescue: inactive; TNAP inh hiacc: inactive; TNAP inh noacc: inactive; TNF death inh: inactive; TNAP act hi DEA: inactive; zVAD death inh: 87; zVAD necrop conf: inactive

Results for O=C(O)c1cc(-c2ccc(/C=N/N3C(=O)C4C5C=CC(CC5)C4C3=O)o2)ccc1Cl (stereo unspecified) ?
TNAP inh hiacc: inactive; TNAP inh noacc: inactive; TNF death inh: inactive; TNAP act hi DEA: inactive; zVAD death inh: inactive
